According to publication PMC5299595 (Fitoterapia, 2016):
pEC50, pIC50, pKi: −log10 of the molar value. “Also recorded” adds a separate entry of the source. Where a name gives a salt, the structure may show the parent alone. Read-outs that look alike come from different tables or passages of the source.

Legend:
α4β2- and α7-nicAchRs [1] = conditions: previously reported, ref Littleton et al. (2005) [15], cited from earlier work
α7-nicAchR [2] = conditions: read-out: Ki α7-nicAchR, cited from earlier work
α4β2-nicAchR [3] = conditions: read-out: Ki α4β2-nicAchR, cited from earlier work
[4] = DPPH free radical scavenging assay; conditions: read-out: EC50, DPPH free radical scavenging; DPPH 300 μM, 5 minutes
cats = conditions: intravenous; cited from earlier work
DAT [5] = target: T1, DAT (Rattus norvegicus, UniProt P23977); assay: [3H]-GBR12935 competition binding in rat striatal membranes; conditions: read-out: Ki, [3H]-GBR12935 binding
How it was run: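 Striatal tissue homogenised in 120 mM NaCl/50 mM Tris-HCl (pH 7.4), spun at 25,000 × g for 20 min at 4°C, then washed thrice in the same buffer plus 0.01% FBS. Membranes (1 mg/ml final) preincubated 15 min with test compound (final 1.0 mM – 0.1 nM; DMSO <0.1%). 1 nM [3H]-GBR12935 then added for 1 h at room temperature. GF/B filtration and scintillation counting; non-specific binding defined with 10 μM GBR12909.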

DAT [6] = target: T1, DAT; type: in vivo
How it was run: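 High-speed chronoamperometry with Nafion-coated carbon fibre microelectrodes in the dorsal striatum of isoflurane-anaesthetised rats. Clearance of locally applied exogenous DA used to gauge DAT function, and test compound also applied locally in the striatum.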

α4β2-nicAchR [7] = target: α4β2-nicAchR (Rattus norvegicus, UniProt P09483+P12390); assay: [3H]-cytisine competition binding in rat cortical membranes; conditions: read-out: Ki, [3H]-cytisine binding (α4β2-nicAchR)
rabbits = conditions: intravenous; cited from earlier work
[8] = tested on: rat striatal slices preloaded with [3H]-DA; assay: Fractional [3H] release from [3H]-DA preloaded superfused rat striatal slices; type: cell-based
How it was run: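 Rat coronal striatal slices (500 μm, 6–8 mg) equilibrated 30 min at 34°C in oxygenated Krebs' buffer (pH 7.4), then preloaded with 0.1 μM [3H]-DA for 30 min. Superfused at 34°C, 1 ml/min, with buffer containing 10 μM pargyline and 10 μM nomifensine. Two 4-min basal samples taken after 60 min. Test compound (10, 100 or 1000 μM) then perfused per chamber, or 100 μM given after 20 min of 10 μM MEC or vehicle. Compared with vehicle-treated slices by Bonferroni post-hoc test; n = 4–10 rats.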

[9] = PubChem data; cited from earlier work
mice = conditions: cited from earlier work
α4β2- and α7-nicAchRs [10] = conditions: α7 vs α4β2, based on comparison of Ki's
[11] = tested on: nicAchRs in SH-SY5Y cells; assay: 45Ca2+ entry in SH-SY5Y cells; type: cell-based, human
DAT [12] = target: T1, DAT; assay: DAT-mediated [3H]-DA uptake in rat striatal synaptosomes; type: biochemical; conditions: read-out: IC50, DAT-mediated [3H]-DA uptake
How it was run: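 Striata from CO2-anaesthetised adult male Sprague-Dawley rats (200–250 g) homogenised in pH 7.4 HEPES uptake buffer (100 μM pargyline, 0.32 M sucrose). Synaptosomes taken as the 16,000 × g pellet after a 1,000 × g spin. Test compound (final 1 mM – 0.1 nM; DMSO ≤1.0%) preincubated 10 min at 37°C. [3H]-DA (15–30 nM final) uptake for 5 min at 37°C, stopped on ice, GF/C filtration, scintillation counting. Non-specific uptake defined with 10 μM GBR-12909.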

α7-nicAchR [13] = target: α7-nicAchR (Rattus norvegicus, UniProt Q05941); assay: [3H]-MLA competition binding in rat hippocampal membranes; conditions: read-out: Ki, [3H]-MLA binding (α7-nicAchR)
nicAchRs = assay: [3H]-epibatidine competition binding in rat cortical membranes; conditions: read-out: Ki, [3H]-epibatidine binding
DAT [14] = target: T1, DAT; conditions: cited from earlier work
[15] = tested on: rat striatal slices preloaded with [3H]-DA; conditions: cited from earlier work

**Q.** Which DDR value (α4β2- and α7-nicAchRs [1]) does the source give for `c1cncc([C@@H]2CCCCN2)c1` [anabasine] here?
**A.** Its DDR value is 4.16.

**Q.** And the pKi (α7-nicAchR [2])?
**A.** The pKi was 7.24.

**Q.** And the pKi (α4β2-nicAchR [3])?
**A.** The pKi was 7.19.

**Q.** With `O=c1c(O)c(-c2ccc(O)c(O)c2)oc2cc(O)cc(O)c12` [Quercetin] as the molecule, how does the pEC50 [4] read?
**A.** The pEC50 was 4.95.

**Q.** Which “Effect on blood pressure” value (cats) does the source give for `CN1CCCC2C(c3ccccc3)C(C3=NCCCC3)C(c3ccccc3)CC21` (stereo not drawn) [Lobinaline, lobinaline] here?
**A.** Its value is “lower blood pressure”.

**Q.** And the Effect on respiration (cats)?
**A.** Its Effect on respiration is “unaffected”.

**Q.** And the pKi (DAT [5])?
**A.** The pKi was 5.59.

**Q.** What about the “Time after ejection at which effects on DA clearance are no longer significant” value (DAT [6]; local application in striatum) of the same molecule?
**A.** The value was 3 to 5 min.

**Q.** And the “Direct effect on electrochemical DA signal when locally applied alone” value (DAT [6]; locally applied from a micropipette, n = 10, data not shown)?
**A.** The value was “no direct effects”.

**Q.** What about the pKi (α4β2-nicAchR [7]) of the same molecule?
**A.** Its pKi is 5.97.

**Q.** And the “Effect on blood pressure” value (rabbits)?
**A.** Its value is “lower blood pressure”.

**Q.** What about the Effect on respiration (rabbits) of the same molecule?
**A.** Its Effect on respiration is “unaffected”.

**Q.** What about the “Fractional [3H] release vs vehicle” value ([8]; 10 μM) of the same molecule?
**A.** The value was “not significantly increased”.

**Q.** What about the “Fractional [3H] release vs vehicle after MEC pretreatment” value ([8]; 100 μM after 10 μM MEC pretreatment for 20 minutes) of the same molecule?
**A.** Its value is “not significantly different; also recorded: no significant difference”.

**Q.** And the “Fractional [3H] release, greater than vehicle” value ([8]; 100 μM, 8 minutes after treatment, MEC experiment set)?
**A.** The value was 160%.

**Q.** What about the “Maximum fractional [3H] release, greater than vehicle treated” value ([8]; 100 μM, maximum 12 minutes post-treatment, concentration-response studies) of the same molecule?
**A.** Its value is 186%.

**Q.** What about the “Maximum fractional [3H] release, greater than vehicle treated controls” value ([8]; 100 μM, maximum 16 minutes after treatment, MEC experiment set) of the same molecule?
**A.** Its value is 262%.

**Q.** What about the “Maximum fractional [3H] release, greater than vehicle treated” value ([8]; 1000 μM, maximum 8 minutes post-treatment) of the same molecule?
**A.** Its value is 494%.

**Q.** And the hydrogen bond acceptors [9]?
**A.** Its hydrogen bond acceptors is 2.

**Q.** What about the hydrogen bond donors [9] of the same molecule?
**A.** The hydrogen bond donors was 0.

**Q.** What about the molar fractivity [9] of the same molecule?
**A.** The molar fractivity was 82.47.

**Q.** And the minimal lethal dose (mice; subcutaneous administration in mice)?
**A.** Its minimal lethal dose is 800 mg/kg.

**Q.** What about the pEC50 [4] of the same molecule?
**A.** Its pEC50 is 4.75.

**Q.** What about the “NicAchR Selectivity (-fold difference)” value (α4β2- and α7-nicAchRs [10]) of the same molecule?
**A.** The value was 63 -fold.

**Q.** What about the “45Ca2+ entry, increase above basal” value ([11]; 1 mM) of the same molecule?
**A.** The value was 41.6%.

**Q.** What about the “45Ca2+ entry, increase above basal” value ([11]; 1 mM concomitantly with NIC 10 μM) of the same molecule?
**A.** The value was 115.7%.

**Q.** What about the “Effect of MEC on compound-induced 45Ca2+ entry” value ([11]; 1 mM with MEC 1 μM) of the same molecule?
**A.** Its value is “completely abolished”.

**Q.** And the pIC50 (DAT [12])?
**A.** Its pIC50 is 4.92.

**Q.** What about the pKi (α7-nicAchR [13]) of the same molecule?
**A.** The pKi was 4.17.

**Q.** What about the pKi (nicAchRs) of the same molecule?
**A.** Its pKi is 4.79.

**Q.** For `CN1CCC[C@H]1c1cccnc1` [Nicotine, (−)-nicotine], which “Activity at the DAT” value (DAT [14]; rat striatal synaptosomes) is on record?
**A.** Its value is “inactive”.

**Q.** What about the DDR value (α4β2- and α7-nicAchRs [1]) of the same molecule?
**A.** The DDR value was 13.00 ^6.

**Q.** And the DDR value (α4β2- and α7-nicAchRs [1]; listed as nicotine)?
**A.** Its DDR value is 13.00.

**Q.** What about the pKi (α7-nicAchR [2]; ref Rueter et al. (2006)) of the same molecule?
**A.** Its pKi is 5.84.

**Q.** What about the “NicAchR Selectivity (-fold difference)” value (α4β2- and α7-nicAchRs [10]) of the same molecule?
**A.** The value was 1508 -fold.

**Q.** And the “45Ca2+ entry, increase above basal” value ([11]; 10 μM, LCaq experiments (Fig. 1A))?
**A.** The value was 374.4%.

**Q.** What about the “45Ca2+ entry, increase above basal” value ([11]; 10 μM, lobinaline experiments (Fig. 6A)) of the same molecule?
**A.** Its value is 196.6%.

**Q.** And the pKi (α4β2-nicAchR [3]; ref Rueter et al. (2006))?
**A.** Its pKi is 9.02.

**Q.** With `CNC1(C)C2CCC(C2)C1(C)C` (stereo not drawn) [MEC, mecamylamine (MEC) hydrochloride] as the molecule, how does the “Effect on 45Ca2+ entry” value ([11]; 1 μM alone) read?
**A.** The value was “unaffected; also recorded: did not affect”.

**Q.** With `CN1[C@@H](CC(=O)c2ccccc2)CCC[C@H]1C[C@H](O)c1ccccc1` [Lobeline, (−)-lobeline hydrochloride] as the molecule, how does the pIC50 (DAT [14]; read-out: IC50, DAT inhibition) read?
**A.** Its pIC50 is 4.10 to 4.55.

**Q.** What about the DDR value (α4β2- and α7-nicAchRs [1]) of the same molecule?
**A.** Its DDR value is 6.27 ^6.

**Q.** What about the DDR value (α4β2- and α7-nicAchRs [1]; listed as lobeline) of the same molecule?
**A.** The DDR value was 6.27.

**Q.** And the pKi (α7-nicAchR [2]; ref Hojahmat et al. (2010))?
**A.** Its pKi is 5.20.

**Q.** What about the minimal lethal dose (mice; mouse, in vivo, sc) of the same molecule?
**A.** The minimal lethal dose was 300 mg/kg.

**Q.** And the pEC50 [4]?
**A.** Its pEC50 is 3.64.

**Q.** What about the “NicAchR Selectivity (-fold difference)” value (α4β2- and α7-nicAchRs [10]) of the same molecule?
**A.** The value was 1565 -fold.

**Q.** And the “MEC sensitivity of evoked fractional [3H] release” value [15]?
**A.** The value was “MEC-insensitive”.

**Q.** And the pKi (α4β2-nicAchR [3]; ref Hojahmat et al. (2010))?
**A.** The pKi was 8.40.
